Runt-CBFb FRET = blocks binding of human RUNX1 Runt domain to CBFb; Q01196+Q13951; Cerulean-Runt/Venus-CBFb FRET ratio 530/480, 1 h; inhibition, % at 20 µM; 220,000 tested, 0.46% active;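 active = inhibition over about 50% at 20 µM in the single-dose screen, limit read from the data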;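 note: 0% = DMSO wells and 100% = excess unlabeled CBFb competitor control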
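Assay system: Cerulean-tagged RUNX1 Runt domain (FRET donor) fusion protein / Amount: 100 nM each of Venus-CBFb and Cerulean-Runt domain / Medium: Tris buffer pH 7.5 with salts and BSA / Also added: Venus-CBFb 100 nM / Schedule: 1 h complex formation plus 1 h compound treatment, room temperature / Signal: FRET fluorescence / Read-out: loss of energy transfer signal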
Runt-SMMHC FRET = Runt domain-CBFb-SMMHC interaction inhibition; inhibition, % at 20 µM; Cerulean-Runt/Venus-CBFb-SMMHC FRET ratio 530/480, 1 h; 220,000 tested, 0.74% active; Q01196+Q13951;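 active = mean inhibition across duplicate retests at 20 µM reaching about 50%, limit read from the data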;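 note: 0% = DMSO wells and 100% = wells with excess untagged CBFb-SMMHC; inhibitors lower the FRET ratio by blocking Runt binding to CBFb-SMMHC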
Rce1 inh = blocks yeast Ras-converting enzyme; AID 2563; 290,000 tested, 0.27% active; yeast membranes, quenched prenylated peptide cleavage fluorescence; Q03530; calls only;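 active = fall in fluorescence gain of 50% or more versus controls, with final raw signal at or below 3038400; inconclusive = same 50% fall but final raw signal above 3038400; inactive = fall in fluorescence gain under 50%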;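 note: plate controls were neutral control wells for no effect and wells lacking membranes for full effect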
Target sequence (Q03530 whole entry, looked up): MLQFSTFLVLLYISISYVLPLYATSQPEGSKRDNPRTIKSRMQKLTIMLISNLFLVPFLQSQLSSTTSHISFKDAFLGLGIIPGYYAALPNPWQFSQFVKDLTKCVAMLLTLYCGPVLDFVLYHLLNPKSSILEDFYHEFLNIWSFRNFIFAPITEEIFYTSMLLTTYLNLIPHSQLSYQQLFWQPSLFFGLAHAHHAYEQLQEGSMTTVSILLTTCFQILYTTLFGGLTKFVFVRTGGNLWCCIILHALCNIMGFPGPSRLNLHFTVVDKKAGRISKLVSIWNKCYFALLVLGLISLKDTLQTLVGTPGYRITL
RanGTP-Impb inh = disruptors of Ran-importin-beta complex formation – biochemical, FRET, CFP-Ran, YFP-importin-beta, homogeneous, primary screen. cell-free CFP-Ran/YFP-importin-beta FRET ratio. inhibition, % (concentration not given with the values). 300,000 tested, 1.1% active;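 active = more than half of the replicate wells show a fall in the fluorescence ratio signal beyond about 16%, limit read from the data, passing the limit was not always enough; inconclusive = exactly half of the replicate wells pass the set limit; inactive = fewer than half of replicates pass the limit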;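 note: 0% = DMSO wells and 100% = Ran loaded with GDP instead of GTP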
Vif inh = blocks HIV Vif function. HEK293T cells, Vif self-association by quenched fluorescence, imaging, 24 h. inhibition, % at 7.49 µM. 340,000 tested, 0.35% active; in the data active = inhibition above about 50%, passing the limit was not always enough; inconclusive = no clear call, values can overlap the other calls; inactive = below about 31%
An asterisk follows results filed as active; i = inactive; ? = inconclusive; · = not tested or not shown; + = active, no number. A selection: hits, their analogues and other compounds. The true share with any hit is near 1.7%.

SMILES	Runt-CBFb FRET	Runt-SMMHC FRET	Rce1 inh	RanGTP-Impb inh	Vif inh
CCN(CC)S(=O)(=O)c1ccc(OCCNS(C)(=O)=O)cc1	-1	21	i	1	-1
CN(C)S(=O)(=O)c1ccc(C(=O)NC(=O)CSc2ccccc2)cc1	1	-5	i	?	-2
Cc1ccc(N2CC(C(=O)Nc3c4c(nn3C(C)(C)C)CS(=O)(=O)C4)CC2=O)cc1C (stereo unspecified)	·	·	i	3	-3
CCCCN1C(=O)/C(=C2/Sc3ccc(OC)cc3N2CC)SC1=S	·	·	i	23*	-10
COCCC(=O)N1CCC(Oc2ccc(C(=O)NC3CCOC(C)(C)C3)cc2)CC1 (stereo unspecified)	·	·	i	2	9
O=C(CN1CCN(C(=O)c2ccco2)CC1)N1CCc2[nH]c3ccccc3c2C1	-24	-27	i	29*	·
CC1CCCN(C(=O)C2CCN(S(=O)(=O)c3cccs3)CC2)C1 (stereo unspecified)	·	·	·	·	-4
CC1=C(C)/C(=N\OS(=O)(=O)c2ccccc2)C=CC1=O	15	20	i	4	55*
CCN(Cc1ccccc1)C(=O)COC(=O)[C@@H]1CCCN1C(=O)c1cccs1	·	·	·	·	11
CCOC(=O)c1[nH]c(C)c(C(=O)Nc2cc(OC)ccc2OC)c1C	0	1	·	7	54*
Cc1cc2oc(C(=O)Nc3ccc(S(N)(=O)=O)cc3)c(C)c2cc1Cl	-4	-14	i	?	-5
COCCNC(=O)/C(C#N)=C/c1ccc(-c2ccc(S(=O)(=O)N3CCOCC3)cc2)o1	9	24	i	15*	-22
CCN(CC)c1ccc(NC(=O)c2cccc(F)c2)c(C)c1	10	9	i	0	-10
Cc1cccc2c3c([nH]c12)C(=O)CC(C)(C)S3	9	22	i	8	13
O=S(=O)(Nc1nc2ccccc2nc1N1CCN(c2ccccn2)CC1)c1ccc(Cl)cc1	34	104*	·	·	-9
O=C(Nc1ccc(Cl)cn1)c1ccccc1F	2	0	i	-2	11
CCc1cc2c(CN3CCN(C)CC3)cc(=O)oc2cc1O	18	57*	i	114*	-10
CCN=C1S/C(=C\c2cc(Br)c(O)c(OC)c2)C(=O)N1CC	·	·	i	5	·
Cc1cc(C)cc(N2CC(O)=C(c3nc4ccccc4c(=O)[nH]3)C2=N)c1	-3	-2	+	-1	2
O=C(O)CCc1nn2c3ccccc3n(Cc3ccccc3F)c2nc1=O	-2	3	i	1	-33
NC(=S)N/N=C/c1cccc(O)c1O	2	-9	i	2	10
O=C(NCCc1c[nH]c2ccccc12)OCCSS(=O)(=O)O	4	-7	+	0	-6
C/C(CC(=O)NC12CC3CC(CC(C3)C1)C2)=N\NC(=O)c1ccc(C)cc1	0	1	i	6	3
CCOC(=O)c1c(C)n(C)c2cc(OCCN(CC)CC)ccc12	-1	-1	i	-1	2
CC(Cc1ccccc1)Nc1ncnc2c1ncn2C1OC(CO)C(O)C1O (stereo unspecified)	·	·	i	5	9
SMILES	Runt-CBFb FRET	Runt-SMMHC FRET	Rce1 inh	RanGTP-Impb inh	Vif inh
COc1ccc(C(=O)NCC(=O)N/N=C/c2cn(C)c3ccccc23)cc1OC	·	·	i	·	8
CCOc1cc(NS(=O)(=O)c2ccc(NC(C)=O)cc2)c(OCC)cc1NC(=O)C(C)C	3	8	i	18*	-1
CCCS(=O)(=O)c1nnnn1-c1cccc(OC)c1	-3	-8	i	?	?
Cc1ccc(CNC(=O)C2CCC(CNc3nc(=S)[nH]c4ccccc34)CC2)cc1 (stereo unspecified)	-4	-3	i	27*	-4
O=C(OC1CCCCC1=O)c1cc(S(=O)(=O)N2CCOCC2)ccc1F (stereo unspecified)	·	·	i	-5	0
CCOc1ccc2nc3cc(NCc4ccc(OC)cc4)ccc3c(N)c2c1	·	·	i	27*	·
O=C(O)c1cc2ccc(O)cc2oc1=O	·	·	·	·	-4
O=C(NN=C1CCCCCCC1)c1ccc2ccccc2n1	-1	-2	i	1	9
Cc1cccc(C(=O)N[C@H](C(=O)Nc2nc3ccccc3[nH]2)C(C)C)c1	1	2	·	4	79*
N#Cc1c2c(c(NCCOCCO)n3c1nc1ccccc13)CCCC2	39	85*	i	-4	-6
C=C(NC(=O)C(=C)NC(=O)c1csc(C2=NC3c4csc(n4)C4NC(=O)c5csc(n5)C(C(C)(O)C(C)O)NC(=O)C5CSC(=N5)/C(=C/C)NC(=O)C(C(C)O)NC(=O)c5csc(n5)C3(CC2)NC(=O)C(C)NC(=O)C(=C)NC(=O)C(=C)NC(=O)C(C(C)C)NC2C=Cc3c(C(C)O)cc(nc3C2O)C(=O)OC4C)n1)C(N)=O (stereo unspecified)	·	·	·	·	176*
CN1/C(=C\C(=O)c2cccc([N+](=O)[O-])c2)Sc2ccccc21	·	·	·	-1	8
Cc1csc2c(=O)sc(NC(=O)c3cccs3)nc12	40	87*	i	0	-5
COC(=O)C1=C(C)NC2=C(C(=O)CC(C)(C)C2)C1c1ccsc1 (stereo unspecified)	7	20	i	3	-7
O=c1oc2ccccc2cc1-c1ccc(O)cc1O	-3	0	i	2	0
CCOc1ccc(C2N(c3ccc(OC)cc3)C(=O)C3CCCN32)cc1OC (stereo unspecified)	1	-3	i	5	1
Cc1ccc(C)n1-c1nccc(-c2ccco2)n1	32	86*	i	13	1
CC(C)c1ccc(/C=C2\SC(=S)N(CCC(=O)NCCCn3ccnc3)C2=O)cc1	·	·	+	6	8
COc1cc(C2CC(c3cccnc3)=NN2c2ccc(F)cc2)cc(OC)c1OC (stereo unspecified)	26	87*	i	·	-2
Cc1ccc2c(CN3CCN(CCO)CC3)cc(=O)oc2c1C	2	1	i	-2	19
CCOC(=O)C1=C(CSc2nc3c(cc2C#N)CN(C)CC3)OC(N)=C(C#N)C1c1ccc(F)cc1 (stereo unspecified)	36	63*	i	19*	-2
CNCc1cc(C)n(-c2cc(S(=O)(=O)N3CCOCC3)ccc2N2CCCC2)c1C	·	·	·	·	5
CCOC(=O)N1C(=O)NC(=O)C1c1ccc(Cl)cc1 (stereo unspecified)	·	·	·	·	3
O=C(CC1SC2=NCCN2C1=O)Nc1ccc(Br)cc1 (stereo unspecified)	-4	-1	i	3	53*
CC(=Nc1ccc(C)cc1C)c1sc2ccccc2c1O	-17	-26	i	42*	2
SMILES	Runt-CBFb FRET	Runt-SMMHC FRET	Rce1 inh	RanGTP-Impb inh	Vif inh
O=S(=O)(c1ccc(F)c(Cl)c1)N1CCN(C/C=C/c2ccccc2)CC1	·	·	·	·	-6
CCOC(=O)C1(C)CCN1C(=O)c1cc(-c2ccc(Cl)cc2)oc1C (stereo unspecified)	·	·	·	·	-10
CCCN(CCC)c1ccc(/C=C/c2ccc3cc(OCC)ccc3n2)cc1	-20	82	i	21*	10
Clc1ccc(N2N=C(c3cccs3)CC2c2ccco2)cc1 (stereo unspecified)	·	91*	i	10	-6
Nc1ccc(C(=O)Nc2ccco2)cc1	-2	-1	i	37*	-9
N#C/C(=C/c1ccc(N2CCCCCC2)o1)c1ccc(F)cc1	·	·	i	27*	25
